Tests used:
[1] = Cytotoxicity, MTT reduction assay in HepG2 cells; format: cell-based; settings: human, HepG2 cells, CC50 (HepG2)
Procedure, shortened: (§1)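 HepG2 cells grown at 37 °C, 5% CO2 in DMEM with streptomycin (40 mg/L) and 10% heat-inactivated FBS. Seeded at 1 × 10^3 cells/well, then exposed to serial dilutions of test compound for 72 h, each concentration in triplicate. MTT added for 4 h; formazan dissolved in isopropanol, read at OD570. Viability expressed as % of vehicle control; CC50 fitted from % viability vs log concentration.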

[2] = Cytotoxicity, methylene blue staining in Calu-3 cells; format: cell-based; settings: human, Calu-3 cell monolayers
Procedure, shortened: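 Calu-3 monolayers (2 × 10^4 cells/well) exposed to test compound at several concentrations for 72 h at 37 °C, 5% CO2, triplicate per concentration. Cells PBS-washed, then fixed and stained 1 h at 37 °C with HBSS + 1.25% glutaraldehyde + 0.6% methylene blue. Rinsed with water; dye eluted 15 min at room temperature (50% ethanol, 49% PBS, 1% acetic acid); A660 read. CC50 fitted from % viability vs log concentration.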

SARS-CoV-2 = format: cell-based, SARS-CoV-2 B.1 lineage; settings: correlation between anti-SARS-CoV-2 activity (EC50) and HepG2 cytotoxicity (CC50)
HepG2 cell lines = test: Cytotoxicity, MTT reduction assay in HepG2 cells; format: cell-based; settings: read-out: CC50 (HepG2), 72 h
Procedure, shortened: as §1

SMILES | CC50 at 72 h [1] [µM] | CC50 at 72 h [2] [µM] | selectivity index (SARS-CoV-2) | CC50 (HepG2 cell lines) [µM]
Cc1c(-c2ccc(-c3ccccc3F)cc2)nc2ccc(F)cc2c1C(=O)O [brequinar] | 17 ± 4 | 48 ± 2 |  | 
CC(C)=CCC1=C(O)C(=O)c2ccccc2C1=O [lapachol] | 71 ± 9 | 67 ± 2 | 47 ± 7 | 
C/C(O)=C(\C#N)C(=O)Nc1ccc(C(F)(F)F)cc1 [teriflunomide] | 164 | 59 ± 2 |  | 160 ± 20

— publication PMC10938441 (ACS Omega, 2024)
